Assay outcomes deposited in PubChem BioAssay by several laboratories.
HCT116 bCat-KO: beta-catenin-lacking colon tumor cell growth suppression. HCT116 beta-catenin knockout viability, CellTiter-Glo, 60 h; stronger effect = lower value. viability, % at 10 µM. 1.5% of 140,000 active;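 active = viability at or under a set limit, the compound median less 4 SD, cut at about 6% in these data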;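 note: 0% = Hyamine 1622 control at 20 µM and 100% = untreated cell control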
Dynein cargo inh: dynein cargo transport inhibition | 3617.4 mouse cells, GR-EGFP nuclear translocation imaging; test concentration mostly 20 µM; stimulated with dexamethasone, 1 µM; stronger effect = lower value | z-score, hits read low | 0.47% of 220,000 active | AID 1381;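 active = plate z-score of nuclear minus cytoplasmic receptor signal below a set negative limit, without overly bright fluorescence or cell loss, cut at about -3.5 in these data, passing the limit was not always enough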;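 note: z-score of nuclear minus cytoplasmic ring GR-EGFP intensity difference per well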
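Buffer or medium: tet-free, stripped-serum medium; reagent: dexamethasone at 1.0 µM final, 30 min; incubation: 48 h induction, 1 h compound, 30 min dex at 37 °C; measured by: formaldehyde fixation, Hoechst nuclear stain, 10x automated fluorescence imaging; read-out: nuclear-to-cytoplasmic GR-EGFP distribution per well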
HCT116 PTEN-null: suppresses growth of cells with PTEN deletion; HCT116 PTEN-null viability, CellTiter-Glo, 60 h; stronger effect = lower value; viability, % at 10 µM; 1.2% of 140,000 active;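 active = viability at or below a set limit, 4 SD under the median of all tested compounds, cut at about 3.7% in these data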;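 note: PTEN knockout HCT116 line with beta catenin targeted HCT116 as companion control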
sdo1 growth: compounds rescuing growth of sdo1-depleted yeast, bone marrow failure model | S. cerevisiae sdo1-depleted JHY4D growth rescue, OD600 30 h; stronger effect = higher value; pdr5 snq2 efflux-pump mutant strain | z-score at 10 µM | 0.21% of 140,000 active;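 active = z-score above 3 at both the 24 hr and the 30 hr optical density reads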;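 note: z-score against mean and SD of all compound wells on the same plate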
Autophagy HCS: alters autophagy in cells; MEF GFP-LC3 puncta imaging; test concentration mostly 10 µM; calls only at 10 µM (by protocol); 0.98% of 190,000 active;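 active = percentage of spot-positive cells more than 3 SD above its plate mean, without a fluorescence outlier flag or 80% toxicity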;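 note: spot-positive cell cutoff set from DMSO-treated cells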
Starred values were filed as active, the others as inactive; ! = a repeat was not active. This is a sample that favours compounds with a hit; in the whole collection about 2.2% have one here.

`O=C1Nc2ccccc2/C1=N\c1sc2c(c1C(=O)Nc1ccccc1)CCCC2` gave HCT116 bCat-KO 84, Dynein cargo inh 0.43, HCT116 PTEN-null 86, sdo1 growth -0.92 and Autophagy HCS active.
Screening CC1=CC(C)(C)Nc2ccc(OC(=O)CN3C(=O)c4cccc5cccc(c45)C3=O)cc21 returned HCT116 bCat-KO 15, Dynein cargo inh -0.057, HCT116 PTEN-null 18, sdo1 growth -0.73 and Autophagy HCS inactive.
Cc1ccc(S(=O)(=O)N2CCNC(=O)CC2)cc1 was read as Dynein cargo inh -1.6 and Autophagy HCS inactive.
Screening CCCc1nn(C)c2c(=O)[nH]c(-c3cc(S(=O)(=O)NC)ccc3OCC)nc12 returned Dynein cargo inh 0.46.
Cc1cccc(OCCN2C(=O)C(=O)c3cc(C)ccc32)c1 was read as Dynein cargo inh -0.29 and Autophagy HCS active.
Screening Cc1cc(C)c2c(=O)n(CC(=O)Nc3ccc(Br)c(C)c3)sc2n1 returned Dynein cargo inh -0.83.
Screening CC(C)NC(=O)c1nn(C)c2ccccc12 returned HCT116 bCat-KO 93, Dynein cargo inh 0.16, HCT116 PTEN-null 98, sdo1 growth 0.65 and Autophagy HCS inactive.
For CC(=O)Nc1nc(-c2ccc([N+](=O)[O-])cc2)cs1 the results were Dynein cargo inh 0.28 and Autophagy HCS inactive.
Screening O=C(N/N=C/c1cccc([N+](=O)[O-])c1)c1cc2ccccc2o1 returned HCT116 bCat-KO 3.8*, Dynein cargo inh 0.75, HCT116 PTEN-null 2.2*, sdo1 growth -0.68 and Autophagy HCS inactive.
`CCCC(=O)N1CCN(c2ccc(NC(=O)c3cc4ccccc4o3)cc2)CC1` gave HCT116 bCat-KO 90, Dynein cargo inh -0.35, HCT116 PTEN-null 80, sdo1 growth -0.51 and Autophagy HCS inactive.
O=C(NCC1CCCO1)C(c1ccccn1)N(Cc1ccccc1Cl)C(=O)CN1C(=O)c2ccccc2S1(=O)=O (centres undefined) was read as Dynein cargo inh 1.4 and Autophagy HCS active.
Cc1cc(C)c(C)c(S(=O)(=O)N2CCN(C)CC2)c1C was read as Dynein cargo inh -0.4 and Autophagy HCS active.
Screening CCc1oc(C(=O)O)cc1CN(CC)CC returned HCT116 bCat-KO 84, Dynein cargo inh -0.11, HCT116 PTEN-null 94, sdo1 growth 1.3 and Autophagy HCS inactive.
CS(=O)(=O)N(Cc1ccc(C(=O)NCCSc2ccccn2)cc1)c1ccccc1 was read as HCT116 bCat-KO 90, Dynein cargo inh -0.17, HCT116 PTEN-null 92, sdo1 growth -0.12 and Autophagy HCS inactive.
CCOC(=O)c1ccc(NC(=O)/C=C/c2cccs2)cc1 was read as Dynein cargo inh 0.31 and Autophagy HCS active.
`O=C(C1CCCN(Cc2ccccc2F)C1)N1CCc2ccccc2C1` (centres undefined) gave Dynein cargo inh 0.32.
Screening CC1=CC(C)(C)Nc2ccc(OC(=O)CN3C(=O)c4ccccc4C3=O)cc21 returned HCT116 bCat-KO 1.4*, Dynein cargo inh -0.38, HCT116 PTEN-null 1.5*, sdo1 growth -0.14 and Autophagy HCS inactive.
Screening Cc1ccc(C(=O)OCC(=O)NCc2cccs2)c(C)c1 returned Dynein cargo inh -0.65 and Autophagy HCS active.
Screening COC(=O)c1ccc(COc2cc([N+](=O)[O-])cc3cccnc23)o1 returned Dynein cargo inh 0.96 and Autophagy HCS inactive.
`COc1ccc(C(=O)N/N=C(\c2ccccc2)c2ccccn2)cc1` gave HCT116 bCat-KO 4.6*, Dynein cargo inh 2.1, HCT116 PTEN-null 6, sdo1 growth -1.4 and Autophagy HCS inactive.
For CC(CN1C(C)CCCC1C)OC(=O)c1ccc(Cl)cc1Cl (centres undefined) the results were Dynein cargo inh -0.025 and Autophagy HCS active.
Screening Cc1ccc2[nH]c(C)c(/C=N/Nc3nc4ccccc4s3)c2c1 returned HCT116 bCat-KO 1.6*, Dynein cargo inh 0.62, HCT116 PTEN-null 1.1*, sdo1 growth -2.5 and Autophagy HCS inactive.
Screening CC1=NN(c2ccccc2)C(=O)/C1=C/C=C/C=C/N(C)C returned Dynein cargo inh -0.11 and Autophagy HCS inactive.
For COc1cc2c(cc1NC(=O)/C=C/c1ccccc1)oc1ccccc12 the results were HCT116 bCat-KO 92, Dynein cargo inh -0.073, HCT116 PTEN-null 86, sdo1 growth -0.91 and Autophagy HCS active.
CCOC(=O)c1cnc2c(N=Nc3cccc(Cl)c3)c(N)nn2c1N was read as HCT116 bCat-KO 3.4*, Dynein cargo inh -0.37, HCT116 PTEN-null 2.5*, sdo1 growth -1.1 and Autophagy HCS inactive.
Screening COc1cccc(/C=N/n2c(N)c(S(=O)(=O)c3cccs3)c3nc4ccccc4nc32)c1OC returned HCT116 bCat-KO 2.1*, Dynein cargo inh 0.67, HCT116 PTEN-null 2.8*, sdo1 growth -0.53 and Autophagy HCS inactive.
For O=C(Nc1cccc2ccccc12)c1ccc([N+](=O)[O-])s1 the results were HCT116 bCat-KO 3.9*, Dynein cargo inh 0.3, HCT116 PTEN-null 3.1*, sdo1 growth -2.2 and Autophagy HCS inactive.
`COc1ccc(-n2c(SC3CCOC3=O)nc3ccccc3c2=O)cc1Cl` (centres undefined) gave Dynein cargo inh 0.23 and Autophagy HCS inactive.
`O=C(N/N=C1\CCCc2c1[nH]c1ccc([N+](=O)[O-])cc21)c1ccncc1` gave HCT116 bCat-KO 81, Dynein cargo inh 2.7, HCT116 PTEN-null 77, sdo1 growth 0.58 and Autophagy HCS inactive.
For CCN1CCN(c2cc(-c3ccccc3)nc3cc(-c4cccc(F)c4)nn23)CC1 the results were HCT116 bCat-KO 1.2*, Dynein cargo inh 0.12, HCT116 PTEN-null 1.4*, sdo1 growth -2.4 and Autophagy HCS inactive.
COc1ccc2cnn(CCOc3ccccc3)c(=O)c2c1OC was read as HCT116 bCat-KO 104, Dynein cargo inh -0.5, HCT116 PTEN-null 108, sdo1 growth -0.25 and Autophagy HCS inactive.
COc1ccc(CNC(=O)COC(=O)c2cc(-c3cccs3)nc3ccccc23)cc1OC was read as HCT116 bCat-KO 105, Dynein cargo inh 0.98, HCT116 PTEN-null 104, sdo1 growth -2.7 and Autophagy HCS inactive.
